Reference: ChEMBL document CHEMBL1154067, “Antiviral and cytotoxic activities of aminoarylazo compounds and aryltriazene derivatives” (Bioorg Med Chem, 2009)
The source made the active and inactive calls.

Legend:
[1] = system: MT4; assay: Cytotoxicity against human MT4 cells after 96 hrs by MTT assay; type: cell-based; conditions: mt4, 96 h
Outline: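 Exponentially growing mock-infected MT-4 seeded at 1 × 10^5 cells/mL in RPMI-1640 with 10% FCS, penicillin and streptomycin. Incubated with or without serial compound dilutions at 37 °C, 5% CO2. Viability by MTT after 96 h. CC50 = concentration reducing viability 50%.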

[2] = Cytotoxicity against MDBK cells after 48 to 96 hrs by MTT assay; type: cell-based, Bos taurus; conditions: cattle, mdbk
Outline: (§1)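 Mock-infected cells in maintenance medium, MDBK at 6 × 10^5 and BHK at 1 × 10^6 cells/mL initial density, with or without serial compound dilutions. Run in parallel with antiviral assays. Viability by MTT after 48–96 h at 37 °C, 5% CO2. CC50 = concentration reducing viability 50%.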

[3] = system: Bovine viral diarrhea virus 1; assay: Antiviral activity against Bovine viral diarrhea virus infected in MDBK cells assessed as inhibition of virus-induced cytopathicity after 3 to 4 days by MTT assay; type: functional, organism-based; conditions: Bovine viral diarrhea virus isolates and strains
[4] = system: Yellow fever virus; assay: Antiviral activity against Yellow fever virus infected in BHK-21 cells assessed as inhibition of virus-induced cytopathicity after 3 to 4 days by MTT assay; type: functional, organism-based
[5] = system: Mammalian orthoreovirus 1; assay: Antiviral activity against Reovirus-1 infected in BHK-21 cells assessed as inhibition of virus-induced cytopathicity after 3 to 4 days by MTT assay; type: functional, organism-based; conditions: Mammalian orthoreovirus 1, BHK-21
Outline: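 BHK-21 cells seeded at 5 × 10^4 cells/well, grown overnight to confluent monolayers at 37 °C in 5% CO2, then infected at m.o.i. 0.01 in serum-free medium. One hour later, MEM Earle's with 1% final inactivated FCS added, with or without serial compound dilutions. Viability read by MTT after 3–4 days at 37 °C. EC50 is the concentration giving 50% protection from cytopathogenicity.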

[6] = system: Vero; assay: Cytotoxicity against african green monkey Vero 76 cells by crystal violet staining; type: cell-based; conditions: chlorocebus sabaeus, vero
Outline: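 Mock-infected Vero 76 seeded at 4 × 10^5 cells/mL, run in parallel with plaque assays, with or without serial compound dilutions. Cell number of monolayers determined by crystal violet staining. CC50 = concentration reducing viable cell number 50%.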

[7] = system: Coxsackievirus B2; assay: Antiviral activity against Coxsackie virus type B2 virus infected in african green monkey Vero-76 cells after 3 days by plaque reduction assay; type: functional, organism-based; conditions: Enterovirus B, Vero 76, 72 h
Outline: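 Vero 76 cells seeded at 2 × 10^5 cells/well, grown overnight to confluence at 37 °C in 5% CO2, then infected at 50–100 PFU/well. Unadsorbed virus removed. Overlay of DMEM with 1% inactivated FCS and 0.75% methylcellulose, with or without serial compound dilutions. After 3 days at 37 °C, fixed and stained with crystal violet in PBS/50% ethanol; plaques counted. EC50 is the concentration reducing plaque number by 50%.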

[8] = system: Respiratory syncytial virus; assay: Antiviral activity against Respiratory syncytial virus A2 infected in Vero-76 cells after 5 days by plaque reduction assay; type: functional, organism-based; conditions: human respiratory syncytial virus, A2, Vero 76, 120 h
[9] = system: Human alphaherpesvirus 1; assay: Antiviral activity against HSV1 infected in Vero-76 cells after 3 days by plaque reduction assay; type: functional, organism-based; conditions: Human alphaherpesvirus 1, Vero 76, 72 h
[10] = Cytotoxicity against hamster BHK21 cells assessed as reduction in cell viability after 48 to 96 hrs by MTT assay; type: cell-based, Mesocricetus auratus, BHK-21; conditions: bhk-21; outline: as §1
[11] = system: Poliovirus 1; assay: Antiviral activity against Human poliovirus 1 strain Sabin after 2 days by plaque reduction assay; type: functional; conditions: for EC50: Enterovirus C, 48 h
[12] = system: Human immunodeficiency virus 1; assay: Antiviral activity against HIV1 infected in human MT4 cells assessed as inhibition of virus-induced cytopathicity after 4 days by MTT assay; type: functional, organism-based
[13] = system: Vesicular stomatitis virus; assay: Antiviral activity against Vesicular stomatitis virus after 2 days by plaque reduction assay; type: functional, organism-based
[14] = system: Vaccinia virus; assay: Antiviral activity against Vaccinia virus after 3 days by plaque reduction assay; type: functional, organism-based; conditions: Orthopoxvirus vaccinia

| SMILES | CC50 [1] | CC50 [2] | EC50 [3] | EC50 [4] | EC50 [5] | CC50 [6] | EC50 [7] | EC50 [8] | EC50 [9] | CC50 [10] | EC50 [11] | inhibition [12] | Activity [13] | Activity [14] | Activity [11] |
| --- | --- | --- | --- | --- | --- | --- | --- | --- | --- | --- | --- | --- | --- | --- | --- |
| CN(C)CCCN(/N=N/c1cccc([N+](=O)[O-])c1)c1ccccc1 | 14 µM | 37 µM | > 37 µM | 24 µM | > 54 µM | 40 µM | > 40 µM | > 40 µM | 30 µM | 54 µM | > 40 µM | inactive | inactive | inactive | – |
| CN(C)CCCNc1ccc(/N=N/c2ccccc2)cc1 | 17 µM | 58 µM | 1.6 µM | ≥ 31 µM | > 31 µM | 30 µM | > 30 µM | 25 µM | > 30 µM | 31 µM | – | inactive | inactive | inactive | inactive |
| CN(C)CCCNc1ccc(/N=N/c2cc(F)ccc2F)cc1 | 16 µM | 59 µM | 9 µM | 12 µM | > 33 µM | 30 µM | > 30 µM | > 30 µM | 12 µM | 33 µM | – | inactive | inactive | inactive | inactive |
| CN(C)CCCN(/N=N/c1c(F)cccc1F)c1ccccc1 | 23 µM | 45 µM | > 45 µM | 20 µM | > 52 µM | 25 µM | 9 µM | ≥ 25 µM | 12 µM | 52 µM | > 25 µM | inactive | inactive | inactive | – |
| Cc1c(/N=N/c2ccccc2)ccc(NC[C@@H]2CCCN3CCCC[C@H]23)c1C | 31 µM | 48 µM | 2.5 µM | 9 µM | > 47 µM | 60 µM | > 60 µM | > 60 µM | > 60 µM | 47 µM | – | inactive | inactive | inactive | inactive |
| FC(F)(F)c1cccc(/N=N/c2ccc(NC[C@@H]3CCCN4CCCC[C@H]34)c3c2CCCC3)c1 | 15 µM | 30 µM | 7 µM | > 14 µM | > 14 µM | 50 µM | > 50 µM | > 50 µM | > 50 µM | 14 µM | – | inactive | inactive | inactive | inactive |
| O=[N+]([O-])c1cccc(/N=N/Nc2cccc([N+](=O)[O-])c2)c1 | > 100 µM | > 100 µM | > 100 µM | > 100 µM | > 100 µM | > 100 µM | > 100 µM | > 100 µM | > 100 µM | > 100 µM | > 100 µM | inactive | inactive | inactive | – |
| Cc1c(/N=N/c2cccc(C(F)(F)F)c2)ccc(NC[C@@H]2CCCN3CCCC[C@H]23)c1C | 77 µM | 52 µM | 7 µM | > 100 µM | > 100 µM | 80 µM | > 80 µM | > 80 µM | > 80 µM | ≥ 100 µM | – | inactive | inactive | inactive | inactive |
| c1ccc(/N=N/c2ccc(NC[C@@H]3CCCN4CCCC[C@H]34)c3c2CCCC3)cc1 | 100 µM | > 100 µM | 30 µM | ≥ 100 µM | > 100 µM | 80 µM | > 80 µM | > 80 µM | > 80 µM | > 100 µM | – | inactive | inactive | inactive | inactive |
| CN(C)CCCN(/N=N/c1cc(F)ccc1F)c1cccc(C(F)(F)F)c1 | 16 µM | > 100 µM | 90 µM | > 54 µM | > 54 µM | 30 µM | > 30 µM | > 30 µM | > 30 µM | 54 µM | > 30 µM | inactive | inactive | inactive | – |
| Fc1ccc(F)c(/N=N/c2ccc(NC[C@@H]3CCCN4CCCC[C@H]34)c3c2CCCC3)c1 | 40 µM | 64 µM | > 64 µM | > 38 µM | > 38 µM | 80 µM | > 80 µM | > 80 µM | > 80 µM | 38 µM | – | inactive | inactive | inactive | inactive |
| FC(F)(F)c1cccc(N/N=N/c2ccccc2)c1 | > 100 µM | > 100 µM | > 100 µM | ≥ 100 µM | > 100 µM | 15 µM | 8 µM | 3 µM | > 15 µM | > 100 µM | > 15 µM | inactive | inactive | inactive | – |
| Fc1ccc(F)c(/N=N/Nc2ccccc2)c1 | 100 µM | > 100 µM | > 100 µM | > 100 µM | > 100 µM | 80 µM | 12 µM | 10 µM | 55 µM | > 100 µM | > 80 µM | inactive | inactive | inactive | – |
| CN(C)CCCNc1ccc(/N=N/c2ccc([N+](=O)[O-])cc2)cc1 | 19 µM | > 100 µM | > 100 µM | > 100 µM | > 100 µM | 60 µM | > 60 µM | > 60 µM | > 60 µM | > 100 µM | – | inactive | inactive | inactive | inactive |
| FC(F)(F)c1cccc(N(C[C@@H]2CCCN3CCCC[C@H]23)/N=N/c2ccccc2)c1 | 17 µM | 22 µM | > 22 µM | 23 µM | > 40 µM | 75 µM | > 75 µM | > 75 µM | > 75 µM | 40 µM | > 75 µM | inactive | inactive | inactive | – |
| CN(C)CCCN(/N=N/c1ccccc1)c1ccccc1 | 33 µM | 95 µM | ≥ 95 µM | > 50 µM | > 50 µM | 35 µM | 6 µM | > 35 µM | 12 µM | 50 µM | > 35 µM | inactive | inactive | inactive | – |
| O=[N+]([O-])c1cccc(/N=N/Nc2ccccc2)c1 | 40 µM | 94 µM | 19 µM | > 38 µM | > 38 µM | 33 µM | > 33 µM | > 33 µM | > 33 µM | 38 µM | > 33 µM | inactive | inactive | inactive | – |
| Cc1ccc(/N=N/N(CCCN(C)C)c2ccccc2)cc1 | 18 µM | > 100 µM | > 100 µM | > 100 µM | > 100 µM | 100 µM | > 100 µM | > 100 µM | > 100 µM | > 100 µM | > 100 µM | inactive | inactive | inactive | – |
